According to ChEMBL document CHEMBL4138312 (J Med Chem, 2018):

Key:
[1] = Clearance in CD1 mouse at 3 mg/kg, iv by LC/MS/MS analysis; type: ADME, organism-based; details: in vivo
Summary of the method: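 Mouse pharmacokinetics after a single iv dose of 3 mg/kg in 10% HPbCD + 5% dextrose in WFI at pH 4. Plasma clearance, half-life and steady-state volume of distribution were derived.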

[2] = Protein binding in CD1 mouse plasma assessed as unbound fraction; type: ADME, cell-free

Compound: CC[C@@H](C)Nc1nc(Nc2cc(N3C[C@@H]4C[C@H]3CN4C)cnc2F)ncc1C
- clearance [1]: 68.7 mL/min/kg
- fraction unbound [2]: 0.15
